Source: ChEMBL document CHEMBL2062435, “Synthesis and in vitro antibacterial activity of gemifloxacin derivatives containing a substituted benzyloxime moiety” (2012)

Tests used:
Type in all cases: functional
Escherichia coli [1] = assay: Antimicrobial activity against extended spectrum beta-lactamases-producing Escherichia coli 10-2 after 18-24 hrs by two-fold serial dilution method
Method in brief: (§1)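 Agar-medium twofold serial dilution against Gram-positive and Gram-negative strains; MIC taken as the lowest compound concentration giving complete inhibition of bacterial growth after incubation at 35 °C for 18-24 h.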

[2] = tested on: Staphylococcus epidermidis; assay: Antimicrobial activity against extended spectrum beta-lactamases-producing methicillin-sensitive Staphylococcus epidermidis 10-13 after 18-24 hrs by two-fold serial dilution method; method in brief: as §1
Klebsiella pneumoniae [3] = assay: Antimicrobial activity against Klebsiella pneumoniae 10-4 after 18-24 hrs by two-fold serial dilution method; method in brief: as §1
Escherichia coli [4] = assay: Antimicrobial activity against Escherichia coli 10-1 after 18-24 hrs by two-fold serial dilution method; method in brief: as §1
Enterococcus faecium [5] = assay: Antimicrobial activity against Enterococcus faecium 10-9 after 18-24 hrs by two-fold serial dilution method; method in brief: as §1
Klebsiella pneumoniae [6] = assay: Antimicrobial activity against extended spectrum beta-lactamases-producing Klebsiella pneumoniae 10-2 after 18-24 hrs by two-fold serial dilution method; method in brief: as §1
Klebsiella pneumoniae [7] = assay: Antimicrobial activity against Klebsiella pneumoniae 10-2 after 18-24 hrs by two-fold serial dilution method; method in brief: as §1
Klebsiella pneumoniae [8] = assay: Antimicrobial activity against extended spectrum beta-lactamases-producing Klebsiella pneumoniae 10-3 after 18-24 hrs by two-fold serial dilution method; method in brief: as §1
Escherichia coli [9] = assay: Antimicrobial activity against Escherichia coli 10-3 after 18-24 hrs by two-fold serial dilution method; method in brief: as §1
Streptococcus pneumoniae [10] = assay: Antimicrobial activity against extended spectrum beta-lactamases-producing Streptococcus pneumoniae 10-1 after 18-24 hrs by two-fold serial dilution method; method in brief: as §1
[11] = tested on: Staphylococcus epidermidis; assay: Antimicrobial activity against extended spectrum beta-lactamases-producing methicillin-resistant Staphylococcus epidermidis 10-10 after 18-24 hrs by two-fold serial dilution method
Method in brief: (§2)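 Agar twofold serial dilution MIC against clinical isolates. MIC was taken as the lowest concentration giving complete inhibition of bacterial growth after incubation at 35 °C for 18-24 h.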

Pseudomonas aeruginosa [12] = assay: Antimicrobial activity against extended spectrum beta-lactamases-producing Pseudomonas aeruginosa 10-20 after 18-24 hrs by two-fold serial dilution method; method in brief: as §1
Pseudomonas aeruginosa [13] = assay: Antimicrobial activity against Pseudomonas aeruginosa 10-12 after 18-24 hrs by two-fold serial dilution method; method in brief: as §1
[14] = tested on: Staphylococcus epidermidis; assay: Antimicrobial activity against extended spectrum beta-lactamases-producing methicillin-sensitive Staphylococcus epidermidis 10-11 after 18-24 hrs by two-fold serial dilution method; method in brief: as §1
Staphylococcus aureus [15] = assay: Antimicrobial activity against extended spectrum beta-lactamases-producing methicillin-resistant Staphylococcus aureus 10-15 after 18-24 hrs by two-fold serial dilution method; method in brief: as §2
Pseudomonas aeruginosa [16] = assay: Antimicrobial activity against extended spectrum beta-lactamases-producing Pseudomonas aeruginosa 10-9 after 18-24 hrs by two-fold serial dilution method; method in brief: as §1
Staphylococcus aureus [17] = assay: Antimicrobial activity against extended spectrum beta-lactamases-producing methicillin-sensitive Staphylococcus aureus 10-13 after 18-24 hrs by two-fold serial dilution method; method in brief: as §1
Pseudomonas aeruginosa [18] = assay: Antimicrobial activity against extended spectrum beta-lactamases-producing Pseudomonas aeruginosa 10-15 after 18-24 hrs by two-fold serial dilution method; method in brief: as §1
Staphylococcus aureus [19] = assay: Antimicrobial activity against Staphylococcus aureus ATCC […] after 18-24 hrs by two-fold serial dilution method; method in brief: as §1
Escherichia coli [20] = assay: Antimicrobial activity against Escherichia coli ATCC 25922 after 18-24 hrs by two-fold serial dilution method; method in brief: as §1
Staphylococcus aureus [21] = assay: Antimicrobial activity against extended spectrum beta-lactamases-producing methicillin-sensitive Staphylococcus aureus 10-14 after 18-24 hrs by two-fold serial dilution method; method in brief: as §1
Escherichia coli [22] = assay: Antimicrobial activity against extended spectrum beta-lactamases-producing Escherichia coli 10-3 after 18-24 hrs by two-fold serial dilution method; method in brief: as §1
Enterococcus faecalis [23] = assay: Antimicrobial activity against Enterococcus faecalis 10-5 after 18-24 hrs by two-fold serial dilution method; method in brief: as §1
[24] = tested on: Staphylococcus epidermidis; assay: Antimicrobial activity against extended spectrum beta-lactamases-producing methicillin-resistant Staphylococcus epidermidis 10-13 after 18-24 hrs by two-fold serial dilution method; method in brief: as §2
Pseudomonas aeruginosa [25] = assay: Antimicrobial activity against extended spectrum beta-lactamases-producing Pseudomonas aeruginosa 10-18 after 18-24 hrs by two-fold serial dilution method; method in brief: as §1
Staphylococcus aureus [26] = assay: Antimicrobial activity against extended spectrum beta-lactamases-producing methicillin-resistant Staphylococcus aureus 10-11 after 18-24 hrs by two-fold serial dilution method; method in brief: as §2
Escherichia coli [27] = assay: Antimicrobial activity against extended spectrum beta-lactamases-producing Escherichia coli 10-4 after 18-24 hrs by two-fold serial dilution method; method in brief: as §1
Pseudomonas aeruginosa [28] = assay: Antimicrobial activity against extended spectrum beta-lactamases-producing Pseudomonas aeruginosa 10-5 after 18-24 hrs by two-fold serial dilution method; method in brief: as §1
Enterococcus faecalis [29] = assay: Antimicrobial activity against Enterococcus faecalis 10-7 after 18-24 hrs by two-fold serial dilution method; method in brief: as §1
Enterococcus faecium [30] = assay: Antimicrobial activity against Enterococcus faecium 10-5 after 18-24 hrs by two-fold serial dilution method; method in brief: as §1
Streptococcus pneumoniae [31] = assay: Antimicrobial activity against extended spectrum beta-lactamases-producing Streptococcus pneumoniae 10-4 after 18-24 hrs by two-fold serial dilution method; method in brief: as §1
Klebsiella pneumoniae [32] = assay: Antimicrobial activity against extended spectrum beta-lactamases-producing Klebsiella pneumoniae 10-1 after 18-24 hrs by two-fold serial dilution method; method in brief: as §1
[33] = tested on: Staphylococcus epidermidis; assay: Antimicrobial activity against extended spectrum beta-lactamases-producing methicillin-sensitive Staphylococcus epidermidis 10-15 after 18-24 hrs by two-fold serial dilution method; method in brief: as §1
Escherichia coli [34] = assay: Antimicrobial activity against Escherichia coli 10-2 after 18-24 hrs by two-fold serial dilution method; method in brief: as §1
Enterococcus faecalis [35] = assay: Antimicrobial activity against Enterococcus faecalis 10-6 after 18-24 hrs by two-fold serial dilution method; method in brief: as §1
Klebsiella pneumoniae [36] = assay: Antimicrobial activity against Klebsiella pneumoniae 10-3 after 18-24 hrs by two-fold serial dilution method; method in brief: as §1

SMILES | MIC (Escherichia coli [1]) [µg/mL] | MIC [2] [µg/mL] | MIC (Klebsiella pneumoniae [3]) [µg/mL] | MIC (Escherichia coli [4]) [µg/mL] | MIC (Enterococcus faecium [5]) [µg/mL] | MIC (Klebsiella pneumoniae [6]) [µg/mL] | MIC (Klebsiella pneumoniae [7]) [µg/mL] | MIC (Klebsiella pneumoniae [8]) [µg/mL] | MIC (Escherichia coli [9]) [µg/mL] | MIC (Streptococcus pneumoniae [10]) [µg/mL] | MIC [11] [µg/mL] | MIC (Pseudomonas aeruginosa [12]) [µg/mL] | MIC (Pseudomonas aeruginosa [13]) [µg/mL] | MIC [14] [µg/mL] | MIC (Staphylococcus aureus [15]) [µg/mL] | MIC (Pseudomonas aeruginosa [16]) [µg/mL] | MIC (Staphylococcus aureus [17]) [µg/mL] | MIC (Pseudomonas aeruginosa [18]) [µg/mL] | MIC (Staphylococcus aureus [19]) [µg/mL] | MIC (Escherichia coli [20]) [µg/mL] | also measured
COc1cccc(OC)c1CO/N=C1\CN(c2nc3c(cc2F)c(=O)c(C(=O)O)cn3C2CC2)CC1CN.CS(=O)(=O)O (racemic) | > 128 | 2 | > 128 | > 128 | 8 | 64 | > 128 | > 128 | 8 | 0.125 | 0.25 | 2 | 4 | 0.125 | 0.5 | 4 | 0.125 | 4 | 0.03 | 0.25 | MIC (Staphylococcus aureus [21]): 0.125 µg/mL; MIC (Escherichia coli [22]): 16 µg/mL; MIC (Enterococcus faecalis [23]): 0.5 µg/mL; MIC [24]: 0.25 µg/mL; MIC (Pseudomonas aeruginosa [25]): 8 µg/mL; MIC (Staphylococcus aureus [26]): 1 µg/mL; MIC (Escherichia coli [27]): 4 µg/mL; MIC (Pseudomonas aeruginosa [28]): 4 µg/mL; MIC (Enterococcus faecalis [29]): 1 µg/mL; MIC (Enterococcus faecium [30]): 8 µg/mL; MIC (Streptococcus pneumoniae [31]): 0.25 µg/mL; MIC (Klebsiella pneumoniae [32]): 64 µg/mL; MIC [33]: 0.5 µg/mL; MIC (Escherichia coli [34]): 8 µg/mL; MIC (Enterococcus faecalis [35]): 2 µg/mL; MIC (Klebsiella pneumoniae [36]): 8 µg/mL
COc1ccc(CO/N=C2\CN(c3nc4c(cc3F)c(=O)c(C(=O)O)cn4C3CC3)CC2CN)c([N+](=O)[O-])c1OC.CS(=O)(=O)O (racemic) | > 128 | 1 | > 128 | > 128 | 4 | > 128 | > 128 | > 128 | 16 | 1 | 2 | 0.25 | 0.06 | 4 | 1 | 16 | 1 | 4 | 0.06 | 0.5 | MIC (Staphylococcus aureus [21]): 0.06 µg/mL; MIC (Escherichia coli [22]): > 128 µg/mL; MIC (Enterococcus faecalis [23]): 1 µg/mL; MIC [24]: 0.5 µg/mL; MIC (Pseudomonas aeruginosa [25]): 8 µg/mL; MIC (Staphylococcus aureus [26]): 2 µg/mL; MIC (Escherichia coli [27]): 8 µg/mL; MIC (Pseudomonas aeruginosa [28]): 8 µg/mL; MIC (Enterococcus faecalis [29]): 2 µg/mL; MIC (Enterococcus faecium [30]): 4 µg/mL; MIC (Streptococcus pneumoniae [31]): 4 µg/mL; MIC (Klebsiella pneumoniae [32]): > 128 µg/mL; MIC [33]: 4 µg/mL; MIC (Escherichia coli [34]): 8 µg/mL; MIC (Enterococcus faecalis [35]): 4 µg/mL; MIC (Klebsiella pneumoniae [36]): 8 µg/mL
